Assay results published in ChEMBL document CHEMBL3232828, “A potential CARB-pharmacophore for antineoplastic activity: part 1” (2014).

Key:
Assay type in all cases: functional
MCF7 [1] = experiment: Cytotoxicity against hormone-dependent human MCF7 cells at 8 mM after 12 hrs by CCK-8 assay
How it was run: (§1)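 MCF-7 monolayers grown in DMEM plus FBS and penicillin-streptomycin (37 °C, 5% CO2), plated 5 × 10^4 cells/well 12 h before dosing. Exposure 12 h at the listed concentration. Viability measured by WST-8 (CCK-8) reduction: 10% CCK-8 in serum-free medium, 3 h, absorbance 450 nm. Viability% = 100 × (sample−blank)/(control−blank).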

MCF7 [2] = experiment: Cytotoxicity against hormone-dependent human MCF7 cells at 6 mM after 12 hrs by CCK-8 assay; how it was run: as §1
A549 [3] = experiment: Cytotoxicity against hormone-independent human A549 cells at 2 mM after 12 hrs by CCK-8 assay
How it was run: (§2)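 A549 adherent cells in DMEM with FBS and penicillin-streptomycin at 37 °C, 5% CO2. Seeded at 1 × 10^4 cells/well and attached for 12 h. Compound applied for 12 h, followed by 3 h in serum-free medium with 10% CCK-8. OD at 450 nm. Viability expressed as 100 × (S−B)/(K−B) relative to untreated cells.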

LoVo [4] = experiment: Cytotoxicity against hormone-independent human LoVo cells at 6 mM after 12 hrs by CCK-8 assay
How it was run: (§3)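 For LoVo colorectal adenocarcinoma cells, cultured in DMEM supplemented with FBS and penicillin-streptomycin (37 °C, 5% CO2), 2.5 × 10^4 cells/well were plated 12 h ahead, then treated 12 h. Read-out: CCK-8 (10% in serum-free medium, 3 h), absorbance 450 nm. Percent viability = 100 × (S−B)/(K−B) using blank and control wells.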

HeLa [5] = experiment: Cytotoxicity against hormone-dependent human HeLa cells at 8 mM after 12 hrs by CCK-8 assay
How it was run: (§4)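 HeLa cells (adherent) in F-12K medium with fetal bovine serum and penicillin-streptomycin, 37 °C, 5% CO2. Seeded at 1 × 10^4 cells/well and allowed to form a monolayer for 12 h. Treated 12 h at the stated concentration. Medium then replaced with serum-free medium containing 10% CCK-8 for 3 h. OD read at 450 nm. Viability% = 100 × (S−B)/(K−B) against blank and untreated control.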

MCF7 [6] = experiment: Cytotoxicity against hormone-dependent human MCF7 cells at 2 mM after 12 hrs by CCK-8 assay; how it was run: as §1
LoVo [7] = experiment: Cytotoxicity against hormone-independent human LoVo cells at 8 mM after 12 hrs by CCK-8 assay; how it was run: as §3
HeLa [8] = experiment: Cytotoxicity against hormone-dependent human HeLa cells at 2 mM after 12 hrs by CCK-8 assay; how it was run: as §4
K562 [9] = experiment: Cytotoxicity against human K562 cells at 8 mM after 12 hrs by CCK-8 assay
How it was run: (§5)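 Suspension K562 cells maintained in RPMI 1640 with FBS and penicillin-streptomycin at 37 °C, 5% CO2. Seeded at 2 × 10^4 cells/well and exposed 12 h at the given concentration. Then incubated 3 h with 10% CCK-8 in serum-free medium. OD 450 nm. Viability% = 100 × (S−B)/(K−B) versus blank and untreated control.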

K562 [10] = experiment: Cytotoxicity against human K562 cells at 2 mM after 12 hrs by CCK-8 assay; how it was run: as §5
MCF7 [11] = experiment: Cytotoxicity against hormone-dependent human MCF7 cells at 4 mM after 12 hrs by CCK-8 assay; how it was run: as §1
HeLa [12] = experiment: Cytotoxicity against hormone-dependent human HeLa cells at 4 mM after 12 hrs by CCK-8 assay; how it was run: as §4
K562 [13] = experiment: Cytotoxicity against human K562 cells at 4 mM after 12 hrs by CCK-8 assay; how it was run: as §5
LoVo [14] = experiment: Cytotoxicity against hormone-independent human LoVo cells at 2 mM after 12 hrs by CCK-8 assay; how it was run: as §3
A549 [15] = experiment: Cytotoxicity against hormone-independent human A549 cells at 6 mM after 12 hrs by CCK-8 assay; how it was run: as §2
HeLa [16] = experiment: Cytotoxicity against hormone-dependent human HeLa cells at 6 mM after 12 hrs by CCK-8 assay; how it was run: as §4
A549 [17] = experiment: Cytotoxicity against hormone-independent human A549 cells at 4 mM after 12 hrs by CCK-8 assay; how it was run: as §2
LoVo [18] = experiment: Cytotoxicity against hormone-independent human LoVo cells at 4 mM after 12 hrs by CCK-8 assay; how it was run: as §3
K562 [19] = experiment: Cytotoxicity against human K562 cells at 6 mM after 12 hrs by CCK-8 assay; how it was run: as §5
A549 [20] = experiment: Cytotoxicity against hormone-independent human A549 cells at 8 mM after 12 hrs by CCK-8 assay; how it was run: as §2

## OC[C@H]1SC(O)[C@H](O)[C@@H](O)[C@@H]1O (stereo not given in full)
MCF7 [1]
  Activity: 49%
MCF7 [2]
  Activity: 40%
A549 [3]
  Activity: 79%
LoVo [4]
  Activity: 85%
HeLa [5]
  Activity: 98%
MCF7 [6]
  Activity: 17%
LoVo [7]
  Activity: 88%
HeLa [8]
  Activity: 70%
K562 [9]
  Activity: 98%
K562 [10]
  Activity: 6%
MCF7 [11]
  Activity: 25%
HeLa [12]
  Activity: 90%
K562 [13]
  Activity: 45%
LoVo [14]
  Activity: 28%
A549 [15]
  Activity: 96%
HeLa [16]
  Activity: 99%
A549 [17]
  Activity: 96%
LoVo [18]
  Activity: 54%
K562 [19]
  Activity: 94%
A549 [20]
  Activity: 97%

## OC[C@@]12CO[C@H](O1)[C@H](O)[C@@H](O)[C@H]2O
MCF7 [1]
  Activity: 3%
MCF7 [2]
  Activity: 5%
A549 [3]
  Activity: 23%
LoVo [4]
  Activity: 13%
HeLa [5]
  Activity: 3%
MCF7 [6]
  Activity: 6%
LoVo [7]
  Activity: 12%
HeLa [8]
  Activity: 4%
MCF7 [11]
  Activity: 2%
HeLa [12]
  Activity: 4%
LoVo [14]
  Activity: 9%
A549 [15]
  Activity: 5%
A549 [17]
  Activity: 4%
LoVo [18]
  Activity: 7%
A549 [20]
  Activity: 7%

## O[C@@H]1[C@@H](O)[C@H](O)[C@]2(CO2)[C@@H](O)[C@H]1O
MCF7 [1]
  Activity: 66%
MCF7 [2]
  Activity: 53%
LoVo [4]
  Activity: 5%
HeLa [5]
  Activity: 7%
MCF7 [6]
  Activity: 22%
LoVo [7]
  Activity: 24%
K562 [9]
  Activity: 36%
K562 [10]
  Activity: 6%
MCF7 [11]
  Activity: 46%
K562 [13]
  Activity: 20%
A549 [15]
  Activity: 20%
HeLa [16]
  Activity: 2%
K562 [19]
  Activity: 26%
A549 [20]
  Activity: 26%

## OCC1(O)SC[C@@H](O)C(O)C1O (single isomer, unassigned)
MCF7 [1]
  Activity: 2%
MCF7 [2]
  Activity: 3%
A549 [3]
  Activity: 44%
LoVo [4]
  Activity: 32%
HeLa [5]
  Activity: 51%
MCF7 [6]
  Activity: 3%
LoVo [7]
  Activity: 42%
HeLa [8]
  Activity: 28%
MCF7 [11]
  Activity: 7%
HeLa [12]
  Activity: 30%
LoVo [14]
  Activity: 28%
A549 [15]
  Activity: 46%
HeLa [16]
  Activity: 48%
A549 [17]
  Activity: 44%
LoVo [18]
  Activity: 25%
A549 [20]
  Activity: 55%
